Results as given in ChEMBL document CHEMBL1641407, “Imidazo[4,5-d]thiazolo[5,4-b]pyridine based inhibitors of IKK2: synthesis, SAR, PK/PD and activity in a preclinical model of rheumatoid arthritis” (Bioorg Med Chem Lett, 2011).

Experiments:
[1] = molecular target: T1, Inhibitor of nuclear factor kappa-B kinase subunit beta (Homo sapiens, UniProt O14920); experiment: Inhibition of IKK2
T1 sequence (O14920 whole entry): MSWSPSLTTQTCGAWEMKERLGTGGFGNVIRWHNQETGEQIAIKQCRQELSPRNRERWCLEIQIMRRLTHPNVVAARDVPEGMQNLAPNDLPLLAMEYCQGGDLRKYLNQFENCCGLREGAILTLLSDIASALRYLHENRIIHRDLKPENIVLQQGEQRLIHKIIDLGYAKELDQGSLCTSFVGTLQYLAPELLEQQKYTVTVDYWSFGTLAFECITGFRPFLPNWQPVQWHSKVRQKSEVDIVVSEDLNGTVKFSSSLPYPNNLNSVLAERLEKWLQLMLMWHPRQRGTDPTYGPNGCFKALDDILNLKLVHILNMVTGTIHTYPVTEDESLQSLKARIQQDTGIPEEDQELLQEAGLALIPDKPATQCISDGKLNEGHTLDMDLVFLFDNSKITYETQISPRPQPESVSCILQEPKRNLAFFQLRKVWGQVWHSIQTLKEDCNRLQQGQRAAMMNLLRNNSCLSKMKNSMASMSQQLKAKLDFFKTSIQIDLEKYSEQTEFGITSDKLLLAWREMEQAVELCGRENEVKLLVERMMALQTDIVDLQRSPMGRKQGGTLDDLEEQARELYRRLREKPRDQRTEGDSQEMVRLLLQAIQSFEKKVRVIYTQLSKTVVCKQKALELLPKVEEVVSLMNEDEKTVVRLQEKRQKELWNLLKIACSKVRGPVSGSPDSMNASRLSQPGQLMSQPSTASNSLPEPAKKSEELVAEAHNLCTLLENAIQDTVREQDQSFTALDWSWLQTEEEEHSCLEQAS
Outline: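 IKK-2 added at room temperature to 50 µg/mL GST-IκBα with ATP in 25 mM Tris·HCl, pH 7.5, containing MgCl₂, phosphate salts, NaCl, KCl, 1 mM DTT, 5% glycerol and BSA. Stopped after 60 min with 33 mM EDTA. Phospho-IκBα read by fluorescence-polarization competition between an anti-phospho-IκBα antibody and a fluorescein-labelled phosphopeptide.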

[2] = system: PBMC; experiment: Antiinflammatory activity in human PBMC assessed as inhibition of LPS-induced TNFalpha release treated for 5 mins before LPS challenge measured after 6 hrs by ELISA; type: functional, cell-based
Outline: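 PBMCs purified from heparinized healthy-volunteer blood by Ficoll-Hypaque gradient and suspended at 5 × 10⁶/mL in RPMI with 10% FBS. Cells preincubated with compound (0.2% DMSO) for 5 min at room temperature. LPS added from a 200 ng/mL stock, then 6 h at 37 °C. Medium TNF-α measured by ELISA. IC50 by linear regression.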

[3] = Half life in rat at 2 mg/kg, iv and 10 mg/kg, po; type: ADME, organism-based; details: in vivo
[4] = Clearance in rat at 2 mg/kg, iv and 10 mg/kg, po; type: ADME, organism-based; details: in vivo
[5] = molecular target: T2, Inhibitor of nuclear factor kappa-B kinase subunit alpha (Homo sapiens, UniProt O15111); experiment: Inhibition of IKK1
T2 sequence (O15111 whole entry): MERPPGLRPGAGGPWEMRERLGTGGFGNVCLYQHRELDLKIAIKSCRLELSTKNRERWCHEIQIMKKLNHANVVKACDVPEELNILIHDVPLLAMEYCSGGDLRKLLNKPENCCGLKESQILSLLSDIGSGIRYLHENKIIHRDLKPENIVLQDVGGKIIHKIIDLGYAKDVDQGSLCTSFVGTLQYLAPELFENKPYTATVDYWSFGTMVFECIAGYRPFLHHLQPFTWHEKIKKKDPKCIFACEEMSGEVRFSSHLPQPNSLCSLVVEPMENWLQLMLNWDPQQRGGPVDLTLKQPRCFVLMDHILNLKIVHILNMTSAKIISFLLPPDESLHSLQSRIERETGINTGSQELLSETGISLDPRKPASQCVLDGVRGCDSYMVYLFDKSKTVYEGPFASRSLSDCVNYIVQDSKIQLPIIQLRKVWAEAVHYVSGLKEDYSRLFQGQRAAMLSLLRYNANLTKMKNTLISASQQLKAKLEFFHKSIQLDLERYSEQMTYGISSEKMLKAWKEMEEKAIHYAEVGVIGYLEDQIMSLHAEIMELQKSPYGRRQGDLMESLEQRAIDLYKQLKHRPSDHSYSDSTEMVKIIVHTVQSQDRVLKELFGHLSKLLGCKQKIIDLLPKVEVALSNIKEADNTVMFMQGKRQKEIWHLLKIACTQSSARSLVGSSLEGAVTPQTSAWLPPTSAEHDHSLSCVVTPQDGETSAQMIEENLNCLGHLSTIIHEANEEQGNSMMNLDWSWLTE

[6] = system: Blood; experiment: Antiinflammatory activity in human whole blood assessed as inhibition of LPS-induced TNFalpha release treated for 5 mins before LPS challenge measured after 6 hrs by ELISA; type: functional, tissue-based
[7] = molecular target: Death-associated protein kinase 2 (Homo sapiens) (UniProt Q9UIK4); experiment: Residual activity at DAPK2 at 10 uM relative to control
[8] = system: Rattus norvegicus; experiment: Metabolic stability in rat assessed as metabolite (S)-N-(1-(3-(5-amino-8-methyl-8H-imidazo[4,5-d]thiazolo[5,4-b]pyridin-2-yl)phenyl)ethyl)acetamide total AUC at 2 mg/kg, iv and 10 mg/kg, po; type: ADME, organism-based; details: in vivo
[9] = molecular target: Serine/threonine-protein kinase 16 (Homo sapiens) (UniProt O75716); experiment: Residual activity at STK16 at 10 uM relative to control
[10] = system: Blood; experiment: Antiinflammatory activity in mouse whole blood assessed as inhibition of LPS-induced TNFalpha release treated for 5 mins before LPS challenge measured after 6 hrs by ELISA; type: functional, tissue-based
[11] = system: Mus musculus; experiment: Antiinflammatory activity in po dosed BALB/c mouse assessed as inhibition of LPS-induced TNFalpha release administered for 5 hrs before LPS challenge measured after 6.5 hrs post dose by ELISA; type: functional, organism-based
Outline: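 BALB/c female mice, 6–8 weeks old, n = 7–8 per treatment. Compounds given by oral gavage at 30 and 100 mg/kg in PEG400/HCl/Tween80/water; controls received vehicle alone. Five hours later, E. coli O111:B4 LPS 50 µg/kg ip. Serum collected 90 min after LPS, TNF-α measured by ELISA. Drug exposure sampled 6.5 h post-dose. Mean ± standard error.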

[12] = system: Mus musculus; experiment: Metabolic stability in mouse assessed as metabolite (S)-N-(1-(3-(5-amino-8-methyl-8H-imidazo[4,5-d]thiazolo[5,4-b]pyridin-2-yl)phenyl)ethyl)acetamide total AUC at 2 mg/kg, iv and 10 mg/kg, po; type: ADME, organism-based; details: in vivo
[13] = system: Canis familiaris; experiment: Metabolic stability in dog assessed as metabolite (S)-N-(1-(3-(5-amino-8-methyl-8H-imidazo[4,5-d]thiazolo[5,4-b]pyridin-2-yl)phenyl)ethyl)acetamide total AUC at 2 mg/kg, iv; type: ADME, organism-based, Canis lupus familiaris; set-up: dose 2 mg/kg, route intravenous, time AUCmax; details: in vivo

Serine/threonine-protein kinase 16 (Homo sapiens), sequence (O75716 whole entry): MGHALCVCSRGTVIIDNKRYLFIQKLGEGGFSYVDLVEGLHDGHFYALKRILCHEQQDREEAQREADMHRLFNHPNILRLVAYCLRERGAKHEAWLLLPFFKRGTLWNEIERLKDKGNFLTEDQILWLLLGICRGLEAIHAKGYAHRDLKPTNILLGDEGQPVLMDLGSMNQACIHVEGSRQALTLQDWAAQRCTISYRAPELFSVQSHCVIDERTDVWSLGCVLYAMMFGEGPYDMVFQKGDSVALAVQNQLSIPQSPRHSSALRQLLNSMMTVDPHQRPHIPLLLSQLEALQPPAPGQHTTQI
Death-associated protein kinase 2 (Homo sapiens), sequence (Q9UIK4 whole entry, looked up): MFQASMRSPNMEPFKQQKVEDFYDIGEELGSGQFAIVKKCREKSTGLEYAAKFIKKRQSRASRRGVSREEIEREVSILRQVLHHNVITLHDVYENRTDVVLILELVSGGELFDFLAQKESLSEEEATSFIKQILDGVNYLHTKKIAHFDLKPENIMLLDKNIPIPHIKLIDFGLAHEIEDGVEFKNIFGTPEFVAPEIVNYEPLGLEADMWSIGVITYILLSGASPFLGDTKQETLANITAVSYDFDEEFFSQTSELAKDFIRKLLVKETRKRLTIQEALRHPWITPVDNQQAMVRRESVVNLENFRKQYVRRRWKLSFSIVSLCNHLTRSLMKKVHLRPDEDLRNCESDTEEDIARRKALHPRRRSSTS

Structure (SMILES)	IC50 [1]	IC50 [2]	other results
CC(=O)N[C@@H](C)c1cccc(-c2nc3c(nc(N(C)C)c4ncn(C)c43)s2)c1	100 nM	990 nM	–
CCNc1nc2sc(-c3cccc([C@H](C)NC(=O)C4(C)CC4)c3)nc2c2c1ncn2C	34 nM	440 nM	half-life [3]: 2 h; clearance [4]: 7.5 mL/min/kg
CC(=O)N[C@@H](C)c1cccc(-c2nc3c(nc(NC(=O)N(C)C)c4ncn(C)c43)s2)c1	130 nM	–	–
CCNc1nc2sc(-c3cccc([C@H](C)NC(=O)c4cccc(S(C)(=O)=O)c4)c3)nc2c2c1ncn2C	41 nM	220 nM	half-life [3]: 1.5 h; clearance [4]: 5.1 mL/min/kg
CCNc1nc2sc(-c3cccc([C@H](C)NC(=O)c4cc(C)on4)c3)nc2c2c1ncn2C	78 nM	940 nM	half-life [3]: 2.8 h; clearance [4]: 2.8 mL/min/kg
Cc1ccc2nc(NCCN)c3ncc(C)n3c2c1 [BMS-345541]	–	1000 nM	–
CCNc1nc2sc(-c3cccc(C(C)(C)NC(C)=O)c3)nc2c2c1ncn2C	36 nM	400 nM	–
CCNCC(=O)N[C@@H](C)c1cccc(-c2nc3c(nc(NCC)c4ncn(C)c43)s2)c1	39 nM	440 nM	–
CCNc1nc2sc(-c3cccc([C@@H](C)NC(C)=O)c3)nc2c2c1ncn2C	55 nM	700 nM	–
CC(=O)N[C@@H](C)c1cccc(-c2nc3c(nc(NCC(F)(F)F)c4ncn(C)c43)s2)c1	57 nM	1360 nM	–
CNc1nc2sc(-c3ccc(CNC(C)=O)cc3)nc2c2c1ncn2C	60 nM	530 nM	–
COc1nc2sc(-c3cccc([C@H](C)NC(C)=O)c3)nc2c2c1ncn2C	> 500 nM	> 10000 nM	–
CC(=O)N[C@@H](C)c1cccc(-c2nc3c(nc(NCCN)c4ncn(C)c43)s2)c1	49 nM	4890 nM	–
CC(=O)NCc1cc(-c2cc3nc(NC4CC4)c4ncn(C)c4n3n2)ccc1F	–	730 nM	–

Further molecules by falling IC50 [1], results first:

IC50 [1]	Structure (SMILES)	IC50 [2]	other results
28 nM	CNc1nc2sc(-c3cccc([C@@H](C)NC(C)=O)c3)nc2c2c1ncn2C	560 nM	–
27 nM	CCNc1nc2sc(-c3cccc([C@H](C)NC(=O)CNC(C)=O)c3)nc2c2c1ncn2C	480 nM	–
20 nM	CCNc1nc2sc(-c3cccc([C@H](C)NC(=O)C4CCNCC4)c3)nc2c2c1ncn2C	290 nM	half-life [3]: 2.9 h; clearance [4]: 3 mL/min/kg
16 nM	CCNc1nc2sc(-c3cccc([C@H](C)NC(=O)COCC)c3)nc2c2c1ncn2C	600 nM	–
13 nM	CC(=O)N[C@@H](C)c1cccc(-c2nc3c(nc(N)c4ncn(C)c43)s2)c1	290 nM	IC50 [6]: 2000 nM; residual activity [7]: < 10%; AUC [8]: 2400 nM; residual activity [9]: < 10%; IC50 [10]: 1000 nM; inhibition [11]: Dose-dependent effect; AUC [12]: 3.37 µM; AUC [13]: 400 nM
10 nM	CCNc1nc2sc(-c3cccc([C@H](C)NC(=O)C4CCN(C)CC4)c3)nc2c2c1ncn2C	560 nM	clearance [4]: 130 mL/min/kg
9 nM	CNc1nc2sc(-c3cccc(C(C)NC(C)=O)c3)nc2c2c1ncn2C (stereo not given)	170 nM	IC50 [5]: 430 nM
6 nM	CNc1nc2sc(-c3cccc([C@H](C)NC(C)=O)c3)nc2c2c1ncn2C	80 nM	IC50 [5]: 230 nM
